According to ChEMBL document CHEMBL5370663, “Neurite Outgrowth-Inducing Drimane-Type Sesquiterpenoids Isolated from Cultures of the Polypore Abundisporus violaceus MUCL 56355” (J Nat Prod, 2023):
Calls of active or inactive are those of the source. The calls are words filed in the database; no cut-off is given here.

Experiments:
[1] = tested on: Schizosaccharomyces pombe; assay: Antifungal activity against Schizosaccharomyces pombe DSM 70572 assessed as fungal growth inhibition at 66.7 to 0.52 microg/ml incubated overnight by serial dilution assay; format: functional, organism-based; settings: dose 66.7-0.52 µg/ml
In short: (§1)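 Broth microdilution MIC. Compounds diluted in methanol across 66.7–0.52 μg/mL; incubated overnight. MIC is the lowest concentration with no visible growth of the test strain. Positive controls were ciprofloxacin, kanamycin, gentamycin and oxytetracycline for bacteria and nystatin for fungi.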

[2] = tested on: Rhodotorula glutinis; assay: Antifungal activity against Rhodotorula glutinis DSM 10134 assessed as fungal growth inhibition at 66.7 to 0.52 microg/ml incubated overnight by serial dilution assay; format: functional, organism-based; settings: dose 66.7-0.52 µg/ml; in short: as §1
[3] = tested on: Mucor hiemalis; assay: Antifungal activity against Mucor hiemalis DSM 2656 assessed as fungal growth inhibition at 66.7 to 0.52 microg/mlincubated overnight by serial dilution assay; format: functional, organism-based; settings: dose 66.7-0.52 µg/ml; in short: as §1
[4] = tested on: Pseudomonas aeruginosa; assay: Antibacterial activity against Pseudomonas aeruginosa PA14 assessed as bacterial growth inhibition at 66.7 to 0.52 microg/ml incubated overnight by serial dilution assay; format: functional, organism-based; settings: dose 66.7-0.52 µg/ml; in short: as §1
[5] = tested on: Staphylococcus aureus; assay: Antibacterial activity against Staphylococcus aureus DSM 346 assessed as bacterial growth inhibition at 66.7 to 0.52 microg/ml incubated overnight by serial dilution assay; format: functional, organism-based; settings: dose 66.7-0.52 µg/ml; in short: as §1
[6] = tested on: Bacillus subtilis; assay: Antibacterial activity against Bacillus subtilis DSM 10 assessed as bacterial growth inhibition at 66.7 to 0.52 microg/ml incubated overnight by serial dilution assay; format: functional, organism-based; settings: dose 66.7-0.52 µg/ml; in short: as §1
[7] = tested on: KB 3-1; assay: Cytotoxicity against human KB-3-1 cells incubated for 5 days by MTT assay; format: toxicity, cell-based; settings: kb 3-1, 120 h, time 5 day
In short: (§2)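 MTT viability test in 96-well plates on KB3.1 (human endocervical adenocarcinoma) and L929 (mouse fibroblast) lines, reported as IC50; epothilone B positive control.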

[8] = tested on: L929; assay: Cytotoxicity against mouse L929 cells incubated for 5 days by MTT assay; format: toxicity, cell-based; settings: l929, 120 h, time 5 day; in short: as §2
[9] = tested on: Escherichia coli; assay: Antibacterial activity against Escherichia coli DSM 1116 assessed as bacterial growth inhibition at 66.7 to 0.52 microg/ml incubated overnight by serial dilution assay; format: functional, organism-based; settings: dose 66.7-0.52 µg/ml; in short: as §1
[10] = tested on: Wickerhamomyces anomalus; assay: Antifungal activity against Pichia anomala DSM 6766 assessed as fungal growth inhibition at 66.7 to 0.52 microg/ml incubated overnight by serial dilution assay; format: functional, organism-based; settings: dose 66.7-0.52 µg/ml; in short: as §1
[11] = tested on: Acinetobacter baumannii; assay: Antibacterial activity against Acinetobacter baumannii DSM 30008 assessed as bacterial growth inhibition at 66.7 to 0.52 microg/ml incubated overnight by serial dilution assay; format: functional, organism-based; settings: dose 66.7-0.52 µg/ml; in short: as §1
[12] = tested on: Candida albicans; assay: Antifungal activity against Candida albicans DSM 1665 assessed as fungal growth inhibition at 66.7 to 0.52 microg/ml incubated overnight by serial dilution assay; format: functional, organism-based; settings: dose 66.7-0.52 µg/ml; in short: as §1
[13] = tested on: Chromobacterium violaceum; assay: Antibacterial activity against Chromobacterium violaceum DSM 30191 assessed as bacterial growth inhibition at 66.7 to 0.52 microg/ml incubated overnight by serial dilution assay; format: functional, organism-based; settings: dose 66.7-0.52 µg/ml; in short: as §1
[14] = tested on: Mycolicibacterium smegmatis; assay: Antibacterial activity against Mycobacterium smegmatis ATCC 700084 assessed as bacterial growth inhibition at 66.7 to 0.52 microg/ml incubated overnight by serial dilution assay; format: functional, organism-based; settings: dose 66.7-0.52 µg/ml; in short: as §1
[15] = tested on: PC-12; assay: Induction of neurite outgrowth in NGF-treated rat PC12 cells at 5 ug/mL measured after 48 hrs by phase contrast microscopy; format: functional, cell-based; settings: dose 5.0 µg/ml
In short: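 PC-12 cells grown in RPMI-1640 with 10% heat-inactivated horse serum, 5% FBS and 2 mM L-glutamine. Seeded at 1.5 × 10^4 cells/well on collagen IV and allowed to attach 6 h at 37 °C, 7.5% CO2. Medium then switched to differentiation medium (1% horse serum) with compound at 5 μg/mL plus NGF 5 ng/mL; DMSO control. Mean neurite length from phase-contrast live imaging at 48 h; five independent experiments, one-tailed t-test.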

Compound	inhibition [1]	inhibition [2]	inhibition [3]	inhibition [4]	inhibition [5]	inhibition [6]	Activity [7]	Activity [8]	inhibition [9]	inhibition [10]	inhibition [11]	inhibition [12]	inhibition [13]	inhibition [14]	Activity [15]
C[C@@]12C=C(CO)C(=O)C[C@H]1[C@](C)(C(=O)O)CC[C@@H]2O	inactive	inactive	inactive	inactive	inactive	inactive	Non-Toxic	Non-Toxic	inactive	inactive	inactive	inactive	inactive	inactive	Active
C[C@@]12C=C(CO)[C@@H](O)C[C@H]1[C@](C)(C(=O)O)CCC2	inactive	inactive	inactive	inactive	inactive	inactive	Non-Toxic	Non-Toxic	inactive	inactive	inactive	inactive	inactive	inactive	Active
C[C@]12CCC[C@@](C)(C(=O)O)[C@@H]1CC=C(CO)[C@H]2C=O	inactive	inactive	inactive	inactive	inactive	inactive	Non-Toxic	Non-Toxic	inactive	inactive	inactive	inactive	inactive	inactive	Active
C[C@]12CCC[C@@](C)(C(=O)O)[C@@H]1CC=C1CO[C@H](O)[C@@H]12	inactive	inactive	inactive	inactive	inactive	inactive	Non-Toxic	Non-Toxic	inactive	inactive	inactive	inactive	inactive	inactive	Active
COC(=O)[C@H]1C(C(=O)O)=CC[C@@H]2[C@]1(C)CCC[C@@]2(C)C(=O)O	inactive	inactive	inactive	inactive	inactive	inactive	Non-Toxic	Non-Toxic	inactive	inactive	inactive	inactive	inactive	inactive	
C[C@@]12C=C(C(=O)O)[C@@H](O)C[C@H]1[C@](C)(C(=O)O)CCC2	inactive	inactive	inactive	inactive	inactive	inactive	Non-Toxic	Non-Toxic	inactive	inactive	inactive	inactive	inactive	inactive	Active
C[C@@]1(C(=O)O)CCC[C@]2(C)c3cocc3C(=O)C[C@@H]12	inactive	inactive	inactive	inactive	inactive	inactive	Non-Toxic	Non-Toxic	inactive	inactive	inactive	inactive	inactive	inactive	Active
C[C@@]1(C(=O)O)CCC[C@]2(C)C3=C(COC3=O)C(=O)C[C@@H]12	inactive	inactive	inactive	inactive	inactive	inactive	Non-Toxic	Non-Toxic	inactive	inactive	inactive	inactive	inactive	inactive	
